SENP6 inh = SENP6 protease inhibition; hit rate 1.8% among 330,000; Recombinant SENP6 catalytic domain, aminoluciferin luminescence; AID 2599; inhibition, % at 10 µM; Q9GZR1;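 active means inhibition above about 50% at the single tested dose, limit read from the data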;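 further: plate controls were DMSO wells with enzyme for no effect and DMSO wells lacking enzyme for full effect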
Target sequence (Q9GZR1 628-1112 limits assumed): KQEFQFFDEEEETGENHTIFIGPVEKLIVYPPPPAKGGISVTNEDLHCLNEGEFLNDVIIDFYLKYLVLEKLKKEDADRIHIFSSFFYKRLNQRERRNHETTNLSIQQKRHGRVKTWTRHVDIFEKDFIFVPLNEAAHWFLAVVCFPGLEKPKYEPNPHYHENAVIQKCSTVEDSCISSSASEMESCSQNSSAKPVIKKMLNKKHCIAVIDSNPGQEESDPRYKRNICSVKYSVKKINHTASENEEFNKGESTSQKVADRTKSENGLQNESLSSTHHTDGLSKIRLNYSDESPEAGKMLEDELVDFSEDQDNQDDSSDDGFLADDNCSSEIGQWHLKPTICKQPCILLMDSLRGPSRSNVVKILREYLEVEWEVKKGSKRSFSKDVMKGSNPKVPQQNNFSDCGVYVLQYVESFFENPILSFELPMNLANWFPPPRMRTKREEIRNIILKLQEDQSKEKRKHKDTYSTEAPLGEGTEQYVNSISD
SENP7 block = blocks the human protease SENP7; Q9BQF6; recombinant SENP7, Z-RLRGG-aminoluciferin luminescence, 40 min; inhibition, % at 5 µM; hit rate 1.5% among 330,000; AID 434973;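 active means inhibition above about 50% at the single test dose, limit read from the data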;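 further: plate controls were DMSO with enzyme for no effect and no enzyme buffer wells for full effect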
SENP8 block-1 = SENP8 protease inhibition | Q96LD8 | purified SENP8, Z-RLRGG-aminoluciferin cleavage, luminescence | inhibition, % at 10 µM | hit rate 1.2% among 330,000 | AID 2540; in the data active means inhibition above about 50%
SENP8 block-2 = SENP8 (human) protease inhibition; Q96LD8; inhibition, % at 20 µM; recombinant SENP8, Nedd8 substrate fluorescence; hit rate 0.64% among 360,000; in the data active means inhibition mostly above about 40%, no sharp cut-off; inactive means mostly below about 27%
SENP1 inh = inhibitors of human SENP1 SUMO protease catalytic domain | Q9P0U3 | recombinant SENP1 catalytic domain, CyPet-SUMO1-YPet FRET cleavage | inhibition, % at 10 µM | hit rate 0.21% among 360,000;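 active means inhibition at least 30% at 10 µM, raw YFP signal under a set limit, fluorescence ratio 0.5 to 1.5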;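 further: 0% = enzyme with DMSO and 100% = no enzyme wells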
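Test system: recombinant human SENP1 catalytic domain, His6-tagged / Medium: pH 8 Tris buffer with EDTA, NaCl, BME, BSA, NP40, catalase / Also added: SUMO1 FRET substrate flanked by Cypet and Ypet, 25 nM / Times: 50 min reaction at room temperature / Signal: FRET, CFP and YFP emission / Control set: no-enzyme low control and enzyme-plus-DMSO high control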
SENP8 conf = confirmation of human SENP8 protease inhibitors | shares compounds with SENP7 block | Recombinant SENP8, Z-RLRGG-aminoluciferin luminescence, 60 min | inhibition, % at 12.5 µM | hit rate 40% among 6,200;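 active means mean inhibition across replicates above about 50%, limit read from the data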
SENP6 conf = confirmation of human SENP6 protease inhibitors | inhibition, % at 12.5 µM | shares compounds with SENP7 block | hit rate 58% among 6,200 | recombinant SENP6, Z-RLRGG-aminoluciferin luminescence
SENP7 conf = human SENP7 inhibition, confirmed. shares compounds with SENP7 block. inhibition, % at 12.5 µM. hit rate 69% among 6,200. recombinant SENP7, Z-RLRGG-aminoluciferin luminescence, 40 min
Casp3 SENP sel = caspase-3 inhibition (SENP selectivity assay). shares compounds with SENP7 block. purified caspase-3, Z-DEVD-aminoluciferin luminescence, 60 min. inhibition, % at 12.5 µM. hit rate 60% among 6,200. AID 488918;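 active means mean inhibition above about 50%, limit read from the data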;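 further: plate controls were enzyme with DMSO for no effect and wells without caspase-3 for full effect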
SENP luc ctr = counter-screen for SENP inhibitors: luminescence interference; shares compounds with SENP7 block; Pre-incubated SENP8/Z-RLRGG-aminoluciferin, luciferase luminescence interference; inhibition, % at 12.5 µM; hit rate 39% among 6,200; AID 488919;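 active means mean inhibition above about 50% when retested at one dose, limit read from the data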;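 further: plate controls were DMSO wells with completed reaction for no effect and substrate without enzyme for full effect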
Active calls of the source: *; i = inactive; / = no result given. The list is not random: actives were taken first. Their share in the collection is about 2.5%.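 How the source made its calls, unless noted: active means mean inhibition above about 50% in the one-dose retest (limit read from the data); inactive means the rest.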

SMILES	SENP6 inh	SENP7 block	SENP8 block-1	SENP8 block-2	SENP1 inh	SENP8 conf	SENP6 conf	SENP7 conf	Casp3 SENP sel	SENP luc ctr
O=C(Nc1ccc(-c2nc3ccccc3o2)cc1)C1CCCO1 (centres undefined)	94*	91*	80*	-292	-3	91*	92*	100*	93*	48
CCC(=O)N1Cc2cc(C(=O)NCC(F)(F)F)nc(-c3cccc(-c4cncnc4)c3)c2[C@H]1CCO	/	/	/	14	3	/	/	/	/	/
C/C(=N\Nc1ccccc1[N+](=O)[O-])c1ccccc1O	42	74*	23	40*	1	11	14	19	24	6
CCCCc1ccc(-c2ccc(Br)cc2)nc1	68*	10	58*	14	1	30	34	51*	46	40
Nc1nc2ccc([N+](=O)[O-])cc2[nH]1	2	10	3	17	1	/	/	/	/	/
CC(=O)NS(=O)(=O)c1ccc(NC(=O)c2ccccn2)cc1	-15	2	2	12	-1	/	/	/	/	/
O=C(Nc1ccc(N2CCCCC2)cc1)C(Cl)c1ccccc1 (centres undefined)	61*	54*	34	12	0	14	15	15	28	26
Cc1ccc2nsnc2c1S(=O)(=O)N(CCO)Cc1cc2cc3c(cc2[nH]c1=O)OCCO3	-32	71*	-5	-165	-14	-10	-6	-13	-2	2
CN(C)CCCN(C(=O)COc1ccc(Cl)cc1)c1nc2ccc(F)cc2s1	55*	9	3	26	3	6	-2	-1	-1	-6
COc1cc(Br)ccc1C1CC(=O)C(C)C(c2ccc(Br)cc2OC)N1 (centres undefined)	-32	-7	-8	15	2	/	/	/	/	/
O=C(COC(=O)c1cccs1)Nc1cccc(S(=O)(=O)NC2=NCCCCC2)c1	-6	5	-3	12	0	/	/	/	/	/
O=C(Nc1ccccc1)c1ccc(CSc2ncccn2)cc1	89*	91*	85*	16	2	72*	86*	96*	90*	28
CC(=O)/C(N=Nc1ccc2c(c1)OCO2)=C(\C)O	84*	83*	59*	8	9	-10	37	78*	74*	28
Cc1ccc(-c2csc(NC(=O)c3ccc(Br)cc3)c2C(=O)O)cc1	71*	11	86*	-168	3	-8	87*	74*	76*	29
COc1ccc(OC)c(S(=O)(=O)NC2CC(=O)N(c3cccc(F)c3)C2)c1 (centres undefined)	0	-4	2	6	1	/	/	/	/	/
CC(C)C(=O)N1CCN(c2ccccc2NC(=O)c2ccco2)CC1	103*	-9	2	10	2	-7	-6	-7	2	3
O=C(c1ccc(Cl)cc1)c1coc2ccc(O)cc12	86*	77*	78*	13	1	7	88*	99*	73*	2
CCn1nccc1C(=O)Nc1cc(Cl)cc(Cl)c1	30	20	1	16	3	/	/	/	/	/
Nc1nc(Nc2ccccc2)nc2ccccc12	94*	97*	91*	18	3	97*	98*	103*	97*	96*
O=C(c1ccc2c3n(nc2c1)-c1ccccc1CO3)N1CCOCC1	93*	95*	87*	-107	-1	93*	93*	101*	98*	92*
CCNC(=S)NNC(=O)c1cc(-c2ccc(OCC)cc2)nc2ccccc12	94*	95*	94*	-280	4	98*	98*	102*	98*	46
Cc1cc(C(=O)COC(=O)c2ccc(O)cc2O)c(C)n1-c1ccccc1	89*	61*	84*	-4	0	88*	89*	96*	59*	32
N/C(=N\OC(=O)c1ccc(Br)o1)c1ccccn1	50*	88*	64*	15	2	86*	85*	97*	94*	57*
Cc1ccsc1/C=N/Nc1cccc(C(=O)O)c1	98*	100*	97*	-40	-13	98*	99*	102*	97*	98*
Cc1ccc2oc(-c3cccc(NC(=S)NC(=O)c4cccs4)c3)nc2c1	45	11	6	-230	1	/	/	/	/	/
SMILES	SENP6 inh	SENP7 block	SENP8 block-1	SENP8 block-2	SENP1 inh	SENP8 conf	SENP6 conf	SENP7 conf	Casp3 SENP sel	SENP luc ctr
CCCCCCN1CCN(C2CN(Cc3ccccc3)S(=O)(=O)C2)CC1 (centres undefined)	/	/	/	14	2	/	/	/	/	/
CCOC(=O)c1ccc(NC(=O)c2ccnn2C)cc1	68*	58*	59*	9	1	6	11	14	6	7
COc1ccc(CN2CCNC(=O)C2CC(=O)N(C)C2CCOCC2)cc1OC (centres undefined)	/	/	/	6	-8	/	/	/	/	/
CCOc1ccc2nc(NC(=O)CSc3cn[nH]n3)sc2c1	67*	1	15	11	0	35	30	50*	41	49
Cc1cccc(-c2nsc(SCC(=O)N3CCCC3)n2)c1	80*	67*	49	33	0	59*	65*	87*	77*	55*
Cc1cc(C)c(-c2csc(NC(=O)C3=COCCO3)n2)c(C)c1	-8	0	3	1	1	/	/	/	/	/
N/C(=N\OC(=O)COc1cc(Cl)c(Cl)cc1Cl)c1ccccn1	79*	77*	58*	16	5	12	55*	10	52*	12
CN(C)c1ccc(NC(=O)Nc2nc(C(N)C3CCCCC3)cs2)cc1 (centres undefined)	/	/	/	17	4	/	/	/	/	/
CCNc1nc2c(cnn2C)c(=O)[nH]1	/	/	/	11	1	/	/	/	/	/
COCCN1C(=O)C(=O)/C(=C(/O)c2ccc(S(=O)(=O)N3CCCCC3)cc2)C1c1ccc(O)c(OC)c1 (centres undefined)	5	6	-15	20	2	/	/	/	/	/
Cc1ccc(C(=O)O/N=C(\N)c2ccccn2)cc1C	98*	98*	93*	19	5	95*	95*	101*	96*	86*
COc1cccc(C(=O)Nc2ccc(C(=O)c3ccccc3)cc2)c1	47	22	23	5	0	/	/	/	/	/
O=C(CCCc1ccccc1)c1ccc2c(c1)OCCO2	92*	96*	93*	6	-1	95*	97*	102*	91*	67*
O=C(Nc1ccccn1)c1ccc2ccccc2n1	90*	89*	80*	10	-1	-4	85*	97*	86*	85*
Cc1ccc2oc(-c3cc(NC(=O)c4ncn[nH]4)ccc3O)nc2c1	-21	-12	-7	-43	0	/	/	/	/	/
